Assay [1] deals with DU-145. Kind of assay: Cytotoxicity against human DU145 cells after 48 hrs by SRB assay. It is filed as functional, cell-based. The settings on record: Homo sapiens, DU-145, 48 h; for CC50: read-out: LC50 (the source's name). A digest of the protocol: (§1)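 Cells grown in RPMI 1640 with 10% FBS and penicillin/streptomycin at 37 °C and 5% CO₂, trypsinized, then seeded at 5 × 10³/well. After 18 h drug-free attachment, samples in DMSO/EtOH/PBS (0.5:0.5:99) were added for 48 h continuous exposure. Cells were fixed with cold TCA (1 h, 4 °C) and stained with SRB (10 min). Tris-solubilized stain read at 490 nm. Triplicate wells, mean ± SD; GI₅₀ derived.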
In general terms: The SRB assay estimates cell density from bound dye.

Assay [2] has as its system LNCaP. Kind of assay: Cytotoxicity against human LNcaP cells after 48 hrs by SRB assay. The settings on record: for CC50: read-out: LC50 (the source's name). In kind it is functional. In a few lines:
as §1

The nature of assay [3]: Cytotoxicity against human IGROV cells after 48 hrs by SRB assay. The note with it: for CC50: read-out: LC50 (the source's name). It is filed as functional. In a few lines:
as §1

Assay [4] is described as follows: Cytotoxicity against human IGROV-ET cells after 48 hrs by SRB assay. It is filed as functional. The note with it: for CC50: read-out: LC50 (the source's name). A digest of the protocol:
as §1

For assay [5], the system named is SK-MEL-28. Kind of assay: Cytotoxicity against human SK-MEL-28 cells after 48 hrs by SRB assay. It is filed as functional, cell-based. The settings on record: Homo sapiens, SK-MEL-28, 48 h; for GI50: read-out: GI50; for CC50: read-out: LC50 (the source's name). A digest of the protocol:
as §1

Assay [6] deals with A549. Kind of assay: Cytotoxicity against human A549 cells after 48 hrs by SRB assay. In kind it is functional, cell-based. The settings on record: Homo sapiens, A549, 48 h; for GI50: read-out: GI50. A digest of the protocol: as §1
Assay [7] has as its system K562. Kind of assay: Cytotoxicity against human K562 cells after 48 hrs by SRB assay. In kind it is functional. The note with it: K562, 48 h; for CC50: read-out: LC50 (the source's name). In a few lines:
as §1

For assay [8], the system named is PANC-1. Kind of assay: Cytotoxicity against human PANC1 cells after 48 hrs by SRB assay. The settings on record: PANC-1, 48 h; for CC50: read-out: LC50 (the source's name). In kind it is functional. A digest of the protocol: as §1
The test system of assay [9] is HT-29. Kind of assay: Cytotoxicity against human HT29 cells after 48 hrs by SRB assay. It is filed as functional, cell-based. The note with it: Homo sapiens, HT-29, 48 h; read-out: LC50 (the source's name). A digest of the protocol: as §1
For assay [10], the system named is LoVo. Kind of assay: Cytotoxicity against human LoVo cells after 48 hrs by SRB assay. It is filed as functional. The note with it: for CC50: read-out: LC50 (the source's name).
In assay [11] the test system is LoVo. In words: Cytotoxicity against human doxorubicin resistant LoVo cells after 48 hrs by SRB assay. It is filed as functional. The settings on record: for CC50: read-out: LC50 (the source's name). A digest of the protocol: as §1
Assay [12] has as its system HeLa. Kind of assay: Cytotoxicity against human HeLa cells after 48 hrs by SRB assay. The note with it: for CC50: read-out: LC50 (the source's name). In kind it is functional. In a few lines: as §1
The nature of assay [13]: Cytotoxicity against human HeLa-APL cells after 48 hrs by SRB assay. It is filed as functional. A digest of the protocol:
as §1

One may read the GI50 as the concentration at which growth is held to half of that of the control. A word on the TGI: it is the concentration at which net growth stops. Read a low TGI as more potent growth arrest. One may read the LC50 as the concentration that kills 50% of the test population. A low value points to greater toxicity. Take `C/C=C1\NC(=O)[C@H](Cc2ccccc2)NC(=O)[C@@H](C(C)C)NC(=O)[C@@H]([C@H](C)CC)NC(=O)[C@H](NC(=O)[C@H](NC(=O)[C@H](CCCN)NC(=O)[C@H]2CCCCN2C(=O)[C@H](NC(=O)[C@@H](NC(=O)[C@@H](NC(=O)[C@H](NC(=O)CC[C@@H](C)CC)C(C)C)[C@@H](C)O)C(C)C)C(C)C)[C@H](C)CC)[C@H](C)OC(=O)[C@H](C(C)C)NC1=O`: the CC50 in assay [1] was determined as 1300 nM; in assay [2], 1310 nM; in assay [3], 487 nM; in assay [4] it was 483 nM; in assay [5], 1360 nM; in assay [7], 2160 nM. In addition, the CC50 amounted to 2020 nM in [8]; 447 nM in assay [9]; 678 nM in [10]; 1700 nM in assay [11]; 1080 nM in [12]. Besides, the GI50 in assay [3] stood at 786 nM; in assay [3] (read-out: GI50), 1390 nM; in [4] it was 632 nM; in [4] (read-out: GI50) it was 894 nM; in assay [5] it was 1590 nM; in assay [6] it was 8000 nM. For the same compound, the 50% growth inhibitory concentration (GI50) in [10] was 2250 nM; in [11], 1220 nM; in [12], 3080 nM; in assay [13], 1510 nM. The TGI in [5] stood at 1470 nM; in assay [6], 8700 nM; in [10], 2340 nM; in assay [11] it was 1820 nM; in assay [12], 2660 nM; in [13] it was 1450 nM. Also, in [6], the LC50 was 6720 nM. Moreover, the LC50 (concentration giving 50% net cell kill) in assay [13] was found to be 978 nM.
Regarding `C/C=C1\NC(=O)[C@H](Cc2ccccc2)NC(=O)[C@@H](C(C)C)NC(=O)[C@@H]([C@H](C)CC)NC(=O)[C@H](NC(=O)[C@H](NC(=O)[C@H](CCCN)NC(=O)[C@@H]2CCCN2C(=O)[C@H](NC(=O)[C@@H](NC(=O)[C@@H](NC(=O)[C@H](NC(=O)CC[C@@H](C)CC)C(C)C)[C@@H](C)O)C(C)C)C(C)C)[C@H](C)CC)[C@H](C)OC(=O)[C@H](C(C)C)NC1=O`, the CC50 amounted to 1430 nM in assay [1]; 1630 nM in [2]; 525 nM in [3]; 549 nM in assay [4]; 1620 nM in [5]; 2180 nM in assay [7]. Further, the CC50 in [8] stood at 2040 nM; in [9], 6760 nM; in assay [10] it was 794 nM; in assay [11], 1870 nM; in [12], 1090 nM. In addition, in assay [6], the LC50 was found to be 6780 nM. This compound also gave an LC50 (concentration giving 50% net cell kill) in assay [13] of 986 nM.
Take `C/C=C1\NC(=O)[C@H](Cc2ccccc2)NC(=O)[C@@H](C(C)C)NC(=O)[C@@H]([C@H](C)CC)NC(=O)[C@H](NC(=O)[C@H](NC(=O)[C@H](CCCN)NC(=O)[C@H]2CCCN2C(=O)[C@H](NC(=O)[C@@H](NC(=O)[C@@H](NC(=O)[C@H]2CCCN2C(=O)CCCC(C)C)[C@@H](C)O)C(C)C)C(C)C)[C@H](C)CC)[C@H](C)OC(=O)[C@H](C(C)C)NC1=O`: the CC50 is 1160 nM in assay [1]; 1060 nM in [2]; 768 nM in [3]; 426 nM in assay [4]; 1140 nM in [5]; 1800 nM in assay [7]. Moreover, the CC50 in [8] was determined as 2820 nM; in [9], 1140 nM; in [10], 1500 nM; in assay [11], 3270 nM; in assay [12] it was 1090 nM. In addition, the GI50 in [2] worked out at 1160 nM; in [4], 608 nM; in [4] (read-out: GI50), 4700 nM; in [5] it was 1050 nM; in assay [7], 1310 nM; in assay [8], 2750 nM. Further, the figures for the GI50 in [11] and in assay [13] were 3510 nM and 1180 nM, respectively. Besides, the concentration for total growth inhibition (TGI) in [2] was 1110 nM; in assay [5], 1240 nM; in assay [7], 1530 nM; in assay [8] it was 3800 nM; in assay [11], 3370 nM; in assay [13], 1650 nM. Besides, the LC50 in assay [6] came out at 1240 nM. For the same compound, in assay [13], the LC50 (concentration giving 50% net cell kill) was determined as 1010 nM.
In the case of `C/C=C1\NC(=O)[C@H](Cc2ccccc2)NC(=O)[C@@H](C(C)C)NC(=O)[C@@H]([C@H](C)CC)NC(=O)[C@H](NC(=O)[C@H](NC(=O)[C@H](CCCN)NC(=O)[C@@H]2CC[C@H](c3ccccc3)N2C(=O)[C@H](NC(=O)[C@@H](NC(=O)[C@@H](NC(=O)[C@H](NC(=O)CC[C@@H](C)CC)C(C)C)[C@@H](C)O)C(C)C)C(C)C)[C@H](C)CC)[C@H](C)OC(=O)[C@H](C(C)C)NC1=O`, the CC50 in [1] came to 1360 nM; in assay [2], 1550 nM; in [3], 499 nM; in [4], 5220 nM; in assay [5], 1540 nM; in assay [7], 2080 nM. Further, the CC50 in [8] turned out to be 1940 nM; in assay [9], 643 nM; in assay [10], 756 nM; in [11], 1780 nM; in assay [12] it was 1040 nM. For the same compound, the LC50 in assay [6] came to 6440 nM. In assay [10], this compound displayed a GI50 of 7330 nM. Moreover, total growth inhibition in assay [10] (TGI) required 6170 nM. The same compound returned an LC50 (concentration giving 50% net cell kill) in assay [13] of 938 nM.
`C/C=C1\NC(=O)[C@H](Cc2ccccc2)NC(=O)[C@@H](C(C)C)NC(=O)[C@@H]([C@H](C)CC)NC(=O)[C@H](NC(=O)[C@H](NC(=O)[C@H](CCCN)NC(=O)[C@H]2Cc3ccccc3CN2C(=O)[C@H](NC(=O)[C@@H](NC(=O)[C@@H](NC(=O)[C@H](NC(=O)CC[C@@H](C)CC)C(C)C)[C@@H](C)O)C(C)C)C(C)C)[C@H](C)CC)[C@H](C)OC(=O)[C@H](C(C)C)NC1=O`: the TGI came to 2280 nM in [1]; 3110 nM in assay [5]; 1540 nM in assay [6]; 2540 nM in assay [10]; 2490 nM in assay [11]. Also, the GI50 stood at 2390 nM in assay [1] (read-out: GI50); 806 nM in [3]; 1520 nM in assay [3] (read-out: GI50); 779 nM in assay [4]; 1060 nM in [4] (read-out: GI50); 3630 nM in assay [5]. For the same compound, the GI50 stood at 1430 nM in assay [6], 2620 nM in assay [10] and 2290 nM in [11]. The CC50 in [1] came to 1370 nM; in assay [2], 1510 nM; in assay [3] it was 464 nM; in [4], 527 nM; in assay [5], 1560 nM; in [7], 2100 nM. The CC50 in assay [8] was 1950 nM; in assay [9] it was 426 nM; in assay [10], 685 nM; in [11] it was 1740 nM; in assay [12], 1050 nM. Besides, in assay [6], the LC50 worked out at 6500 nM. In assay [13], this compound gave an LC50 (concentration giving 50% net cell kill) of 947 nM.
